# Measurements taken from ChEMBL document CHEMBL1649119, “Daptomycin pharmacokinetics in adult oncology patients with neutropenic fever” (Antimicrob Agents Chemother, 2009).
# Experiments:
# [1] = Apparent volume of distribution during terminal phase in healthy human subjects at 12 mg/kg, iv administered as 30 mins infusion every 24 hrs measured on day 14; format: ADME, organism-based; set-up: dose 12 mg/kg, route intravenous; conditions: in vivo
# [2] = Unbound fraction in healthy human plasma at 8 mg/kg, iv administered as 30 mins infusion every 24 hrs measured on day 1; format: ADME, organism-based; set-up: dose 8 mg/kg, route intravenous
# [3] = AUC ( 0 to infinity) in cancer patient with neutropenic fever at 6 mg/kg, iv administered as 30 mins infusion every 24 hrs; format: ADME, organism-based; set-up: time infinity, dose 6 mg/kg, route intravenous; conditions: human, plasma
# Method in brief: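 Adult oncology patients with neutropenic fever (n = 29) received 6 mg/kg by total body weight as a 30-min IV infusion. Plasma was sampled predose, at end of infusion, and at 0.5, 1, 2, 4, 8, 12 and 24 h. Total drug was measured by validated HPLC (linear 1–100 μg/ml). Noncompartmental analysis: AUC0-24 by linear trapezoidal rule, plus last concentration/λz. Mean ± SD.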
# [4] = Clearance in cancer patient with neutropenic fever at 6 mg/kg, iv administered as 30 mins infusion every 24 hrs; format: ADME, organism-based; set-up: dose 6 mg/kg, route intravenous; conditions: human, in vivo
# Method in brief: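 29 adult oncology patients with neutropenic fever received 6 mg/kg (total body weight) as a 30-min IV infusion every 24 h. Plasma was sampled predose, at the end of infusion, and at 0.5, 1, 2, 4, 8, 12 and 24 h. Total drug was measured by validated HPLC (linear 1–100 μg/ml). Noncompartmental clearance = dose/AUC0-∞, with AUC from trapezoids plus last concentration/λz. Mean ± SD.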
# [5] = Plasma protein binding in human after 2 hrs; format: ADME, cell-free; conditions: read-out: PPB (converted)
# Method in brief: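 Neutropenic-fever oncology patients received 6 mg/kg IV daptomycin; serum was drawn 0.5, 2 and 8 h after the end of infusion. Free drug was obtained by ultrafiltration (30,000-MW cutoff) and quantified by HPLC against a saline-matrix curve of 0.25–100 μg/ml, with total plasma drug also measured. Percent bound was (total − free)/total × 100; results are given as mean ± SD.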
# [6] = tested on: Enterococcus; test: Antimicrobial activity against Enterococcus; format: functional
# [7] = Apparent volume of distribution during terminal phase in healthy human at 8 mg/kg, iv administered as 30 mins infusion every 24 hrs measured on day 14; format: ADME, organism-based; set-up: dose 8 mg/kg, route intravenous; conditions: in vivo
# [8] = Apparent volume of distribution during terminal phase in healthy human at 8 mg/kg, iv administered as 30 mins infusion every 24 hrs measured on day 7; format: ADME, organism-based; set-up: dose 8 mg/kg, route intravenous; conditions: in vivo
# [9] = Apparent volume of distribution during terminal phase in healthy human at 4 mg/kg, iv administered as 30 mins infusion every 24 hrs measured on day 7; format: ADME, organism-based; set-up: dose 4 mg/kg, route intravenous; conditions: in vivo
# [10] = Apparent volume of distribution during terminal phase in healthy human at 6 mg/kg, iv administered as 30 mins infusion every 24 hrs measured on day 1; format: ADME, organism-based; set-up: dose 6 mg/kg, route intravenous; conditions: in vivo
# [11] = Cmax in healthy human at 4 mg/kg, iv administered as 30 mins infusion every 24 hrs measured on day 1; format: ADME, organism-based; set-up: dose 4 mg/kg, route intravenous; conditions: in vivo
# [12] = Renal clearance in morbidly obese adult human at 4 mg/kg, iv administered as single dose 30 mins infusion; format: ADME, organism-based, Kidney; set-up: dose 4 mg/kg, route intravenous; conditions: in vivo, read-out: CL_renal (converted)
# [13] = Renal clearance in old healthy human at 4 mg/kg, iv administered as single dose 30 mins infusion; format: ADME, organism-based, Kidney; set-up: dose 4 mg/kg, route intravenous; conditions: in vivo, read-out: CL_renal (converted)
# [14] = Half life in healthy human at 4 mg/kg, iv administered as single dose 30 mins infusion; format: ADME, organism-based; set-up: dose 4 mg/kg, route intravenous; conditions: in vivo
# [15] = AUC (0 to infinity) in adult human subjects at 6 mg/kg, iv administered as single dose 30 mins infusion; format: ADME, organism-based; set-up: time infinity, dose 6 mg/kg, route intravenous; conditions: plasma
# [16] = AUC (0 to infinity) in healthy adult human at 6 mg/kg, iv administered as single dose 30 mins infusion; format: ADME, organism-based; set-up: dose 6 mg/kg, route intravenous, time infinity; conditions: plasma
# [17] = AUC (0 to infinity) in morbidly obese adult human at 4 mg/kg, iv administered as single dose 30 mins infusion; format: ADME, organism-based; set-up: time infinity, dose 4 mg/kg, route intravenous; conditions: plasma
# [18] = AUC (0 to infinity) in moderately obese adult human at 4 mg/kg, iv administered as single dose 30 mins infusion; format: ADME, organism-based; set-up: time infinity, dose 4 mg/kg, route intravenous; conditions: plasma
# [19] = AUC (0 to infinity) in healthy human subjects at 12 mg/kg, iv administered as 30 mins infusion every 24 hrs measured on day 1; format: ADME, organism-based; set-up: time infinity, dose 12 mg/kg, route intravenous; conditions: plasma
# [20] = tested on: Homo sapiens; test: AUC (0 to infinity) in healthy human subjects at 6 mg/kg, iv administered as 30 mins infusion every 24 hrs measured on day 1; format: ADME, organism-based, Plasma; set-up: time infinity, dose 6 mg/kg, route intravenous; conditions: in vivo
# [21] = AUC (0 to infinity) in healthy human at 8 mg/kg, iv administered as 30 mins infusion every 24 hrs measured on day 14; format: ADME, organism-based; set-up: time infinity, dose 8 mg/kg, route intravenous; conditions: plasma
# [22] = AUC (0 to infinity) in healthy human at 4 mg/kg, iv administered as 30 mins infusion every 24 hrs measured on day 7; format: ADME, organism-based; set-up: time infinity, dose 4 mg/kg, route intravenous; conditions: plasma
# [23] = Cmax in healthy human subjects at 8 mg/kg, iv administered as 30 mins infusion every 24 hrs measured on day 1; format: ADME, organism-based; set-up: dose 8 mg/kg, route intravenous; conditions: in vivo
# [24] = Cmax in healthy human at 4 mg/kg, iv administered as 30 mins infusion every 24 hrs measured on day 7; format: ADME, organism-based; set-up: dose 4 mg/kg, route intravenous; conditions: in vivo
# [25] = Drug excretion in nonobese adult human urine assessed as unchanged drug at 4 mg/kg, iv administered as single dose 30 mins infusion; format: ADME, organism-based; set-up: dose 4 mg/kg, route intravenous; conditions: read-out: Drug uptake
# [26] = Drug excretion in young healthy human urine assessed as unchanged drug at 4 mg/kg, iv administered as single dose 30 mins infusion; format: ADME, organism-based; set-up: dose 4 mg/kg, route intravenous; conditions: read-out: Drug uptake
# [27] = Drug excretion in healthy human urine assessed as unchanged drug at 4 mg/kg, iv administered as single dose 30 mins infusion; format: ADME, organism-based; set-up: dose 4 mg/kg, route intravenous; conditions: read-out: Drug uptake
# [28] = Mean residence time in old healthy human at 4 mg/kg, iv administered as single dose 30 mins infusion; format: ADME, organism-based; set-up: dose 4 mg/kg, route intravenous; conditions: in vivo
# [29] = Mean residence time in healthy human at 4 mg/kg, iv administered as single dose 30 mins infusion; format: ADME, organism-based; set-up: dose 4 mg/kg, route intravenous; conditions: in vivo
# [30] = tested on: Homo sapiens; test: Apparent volume of distribution in healthy human at 4 mg/kg, iv administered as single dose 30 mins infusion; format: ADME, organism-based; set-up: dose 4 mg/kg, route intravenous; conditions: in vivo, 0.5 h
# [31] = Volume of distribution at steady state in morbidly obese adult human at 4 mg/kg, iv administered as single dose 30 mins infusion; format: ADME, organism-based; set-up: dose 4 mg/kg, route intravenous; conditions: in vivo, read-out: Vdss
# [32] = Volume of distribution at steady state in nonobese adult human at 4 mg/kg, iv administered as single dose 30 mins infusion; format: ADME, organism-based; set-up: dose 4 mg/kg, route intravenous; conditions: in vivo, read-out: Vdss
# [33] = Volume of distribution at steady state in moderately obese adult human at 4 mg/kg, iv administered as single dose 30 mins infusion; format: ADME, organism-based; set-up: dose 4 mg/kg, route intravenous; conditions: in vivo, read-out: Vdss
# [34] = tested on: Homo sapiens; test: Unbound clearance in healthy human at 8 mg/kg, iv administered as 30 mins infusion every 24 hrs measured on day 7; format: ADME, organism-based; set-up: dose 8 mg/kg, route intravenous; conditions: in vivo
# [35] = tested on: Homo sapiens; test: Unbound clearance in healthy human at 8 mg/kg, iv administered as 30 mins infusion every 24 hrs measured on day 1; format: ADME, organism-based; set-up: dose 8 mg/kg, route intravenous; conditions: in vivo
# [36] = Clearance in healthy human subjects at 10 mg/kg, iv administered as 30 mins infusion every 24 hrs measured on day 1; format: ADME, organism-based; set-up: dose 10 mg/kg, route intravenous; conditions: in vivo
# [37] = Half life in healthy human subjects at 6 mg/kg, iv administered as 30 mins infusion every 24 hrs measured on days 1-3; format: ADME, organism-based; set-up: dose 6 mg/kg, route intravenous; conditions: in vivo
# [38] = Half life in healthy human subjects at 12 mg/kg, iv administered as 30 mins infusion every 24 hrs measured on day 4; format: ADME, organism-based; set-up: dose 12 mg/kg, route intravenous; conditions: in vivo
# [39] = Half life in healthy human subjects at 10 mg/kg, iv administered as 30 mins infusion every 24 hrs measured on day 1; format: ADME, organism-based; set-up: dose 10 mg/kg, route intravenous; conditions: in vivo
# [40] = AUC (0 to tau) in healthy human subjects at 6 mg/kg, iv administered as 30 mins infusion every 24 hrs measured on days 1-3; format: ADME, organism-based; set-up: dose 6 mg/kg, route intravenous; conditions: plasma
compound,measurement,setting,value
CCCCCCCCCC(=O)N[C@@H](Cc1c[nH]c2ccccc12)C(=O)N[C@H](CC(N)=O)C(=O)N[C@@H](CC(=O)O)C(=O)N[C@@H]1C(=O)NCC(=O)N[C@@H](CCCN)C(=O)N[C@@H](CC(=O)O)C(=O)N[C@H](C)C(=O)N[C@@H](CC(=O)O)C(=O)NCC(=O)N[C@H](CO)C(=O)N[C@@H]([C@H](C)CC(=O)O)C(=O)N[C@@H](CC(=O)c2ccccc2N)C(=O)O[C@@H]1C,Vd,[1],0.0992 L/kg
same,fraction unbound at 1 day,[2],0.09
same,AUC(0-inf),[3],427 µg·h/mL
same,clearance,[4],0.259 mL/min/kg
same,fraction unbound at 2 h,[5],0.063
same,MIC90,[6],2 µg/mL
same,Vd,[7],0.095 L/kg
same,Vd,[8],0.092 L/kg
same,Vd,[9],0.096 L/kg
same,Vd,[10],0.096 L/kg
same,Cmax,[11],54.6 µg/mL
same,CL renal at 0.5 h,[12],0.134 mL/min/kg
same,CL renal at 0.5 h,[13],0.0712 mL/min/kg
same,half-life,[14],7.74 h
same,AUC(0-inf),[15],928 µg·h/mL
same,AUC(0-inf),[16],598 µg·h/mL
same,AUC(0-inf),[17],548 µg·h/mL
same,AUC(0-inf),[18],421 µg·h/mL
same,AUC(0-inf),[19],1270 µg·h/mL
same,AUC,[20],729.8 µg·h/mL
same,AUC(0-inf),[21],1090 µg·h/mL
same,AUC(0-inf),[22],494 µg·h/mL
same,Cmax,[23],106 µg/mL
same,Cmax,[24],57.8 µg/mL
same,dose excreted at 0.5 h,[25],52.3%
same,dose excreted at 0.5 h,[26],42.3%
same,dose excreted at 0.5 h,[27],59.7%
same,MRT,[28],15.9 h
same,MRT,[29],10.9 h
same,Vd,[30],6350 mL
same,Vd,[31],0.18 L/kg
same,Vd,[32],0.13 L/kg
same,Vd,[33],0.15 L/kg
same,CL,[34],0.682 mL/min/kg
same,CL,[35],0.833 mL/min/kg
same,clearance,[36],0.165 mL/min/kg
same,half-life,[37],7.6 h
same,half-life,[38],7.7 h
same,half-life,[39],8.4 h
same,AUC tau,[40],645 µg·h/mL
